pEC50: −log10 of the molar value.
Legend:
[1] = tested on: Human immunodeficiency virus 1; experiment: Antiviral activity against Human immunodeficiency virus 1 subtype F1 infected in human MT4 cells assessed as reduction in virus induced cytopathicity; format: functional, organism-based; details: Human immunodeficiency virus 1, subtype F1, MT4
Summary of the method: (§1)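 Recombinant viruses were made by recombining patient-derived HIV-1 RT-PR sequences into an RT-PR-deleted HXB2 proviral clone transfected into MT4 cells. Subtype was assigned from PR/RT sequence by Smith-Waterman alignment to HXB2. MT4 cells (1.5 × 10^5/ml) were infected at MOI 0.01 with serially diluted compound for 5 days at 37°C. Viability was read by MTT and EC50 derived.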

[2] = tested on: Human immunodeficiency virus 1; experiment: Antiviral activity against Human immunodeficiency virus 1 subtype BG infected in human MT4 cells assessed as reduction in virus induced cytopathicity; format: functional, organism-based; summary of the method: as §1
[3] = tested on: Human immunodeficiency virus 1; experiment: Antiviral activity against Human immunodeficiency virus 1 subtype G infected in human MT4 cells assessed as reduction in virus induced cytopathicity; format: functional, organism-based; summary of the method: as §1
[4] = tested on: Human immunodeficiency virus 1; experiment: Antiviral activity against Human immunodeficiency virus 1 subtype C infected in human MT4 cells assessed as reduction in virus induced cytopathicity; format: functional, organism-based; summary of the method: as §1
[5] = tested on: Human immunodeficiency virus 1; experiment: Antiviral activity against Human immunodeficiency virus 1 subtype AG infected in human MT4 cells assessed as reduction in virus induced cytopathicity; format: functional, organism-based; summary of the method: as §1
[6] = tested on: Human immunodeficiency virus 1; experiment: Antiviral activity against Human immunodeficiency virus 1 subtype A1 infected in human MT4 cells assessed as reduction in virus induced cytopathicity; format: functional, organism-based; details: Human immunodeficiency virus 1, subtype A1, MT4; summary of the method: as §1
[7] = tested on: MT4; experiment: Cytotoxicity against human MT4 cells by cell based assay
Summary of the method: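 Cytotoxicity in MT4 cells from cell-based assays gave a 50% cytotoxic concentration, reported as a median with first- to third-quartile values over the stated number of experiments.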

[8] = tested on: Human immunodeficiency virus 1; experiment: Antiviral activity against Human immunodeficiency virus 1 3B infected in human MT4 cells assessed as reduction in virus induced cytopathicity; format: functional, organism-based
Summary of the method: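 MT4 cells (1.5 × 10^5/ml) infected with HIV-1 IIIB at MOI 0.01 and added to serially diluted compound. Cultures incubated 5 days at 37°C under 5% CO2. Cell viability, as protection from virus-induced killing, read by MTT tetrazolium colorimetry. EC50 reported as median with first to third quartiles over n experiments.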

[9] = tested on: Human immunodeficiency virus 1; experiment: Antiviral activity against Human immunodeficiency virus 1 subtype AE infected in human MT4 cells assessed as reduction in virus induced cytopathicity; format: functional, organism-based; summary of the method: as §1
[10] = tested on: Human immunodeficiency virus 2; experiment: Antiviral activity against Human immunodeficiency virus 2 ROD infected in human MT4 cells assessed as reduction in virus induced cytopathicity; format: functional, organism-based; details: Human immunodeficiency virus 2, ISOLATE ROD
Summary of the method: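 MT4 cells (1.5 × 10^5/ml) infected with HIV (MOI 0.01) were added to serial compound dilutions and incubated 5 days at 37°C in 5% CO2. Protection from virus-induced cell death was read by MTT tetrazolium colorimetry, giving an EC50 in micromolar.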

[11] = tested on: Human immunodeficiency virus 1; experiment: Antiviral activity against Human immunodeficiency virus 1 subtype D infected in human MT4 cells assessed as reduction in virus induced cytopathicity; format: functional, organism-based; summary of the method: as §1
[12] = tested on: Human immunodeficiency virus 1; experiment: Antiviral activity against Human immunodeficiency virus 1 subtype (H) infected in human MT4 cells assessed as reduction in virus induced cytopathicity; format: functional, organism-based; summary of the method: as §1

**Q.** How did the pEC50 [1] turn out when `Cc1ccnc2c1NC(=O)c1cccnc1N2C1CC1` [NEVIRAPINE] was run?
**A.** 7.83

**Q.** What about the pEC50 [2] of the same molecule?
**A.** 7.59

**Q.** What about the pEC50 [3] of the same molecule?
**A.** 7.61

**Q.** What about the pEC50 [4] of the same molecule?
**A.** > 8.31

**Q.** And the pEC50 [5]?
**A.** 7.84

**Q.** And the pEC50 [6]?
**A.** 8.03

**Q.** What about the Activity [7] of the same molecule?
**A.** > 32 µM

**Q.** What about the pEC50 [8] of the same molecule?
**A.** 7.47

**Q.** What about the pEC50 [9] of the same molecule?
**A.** 8.05

**Q.** And the pEC50 [10]?
**A.** < 4.51

**Q.** What about the pEC50 [11] of the same molecule?
**A.** 7.62

**Q.** And the pEC50 [12]?
**A.** 7.47

Source: ChEMBL document CHEMBL1240360, “TMC278, a next-generation nonnucleoside reverse transcriptase inhibitor (NNRTI), active against wild-type and NNRTI-resistant HIV-1” (Antimicrob Agents Chemother, 2010)
